Data from ChEMBL document CHEMBL1140497, “The molecular pruning of a phosphoramidate peptidomimetic inhibitor of prostate-specific membrane antigen” (Bioorg Med Chem, 2007).

Target: Glutamate carboxypeptidase 2 (Homo sapiens, UniProt Q04609)
Experiment: Inhibition of PSMA
Conditions: not given
In short: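 Purified PSMA in 50 mM Tris pH 7.4, diluted to give 15–20% substrate conversion without inhibitor. Substrate PAB-Glu-γ-Glu at 10 μM final. Five serial inhibitor dilutions spanning 10–90% inhibition. 15 min at 37 °C with shaking. Stopped with methanolic TFA, buffered with K2HPO4, centrifuged. Supernatant quantified by HPLC; IC50 calculated.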

Glutamate carboxypeptidase 2, sequence (Q04609 whole entry): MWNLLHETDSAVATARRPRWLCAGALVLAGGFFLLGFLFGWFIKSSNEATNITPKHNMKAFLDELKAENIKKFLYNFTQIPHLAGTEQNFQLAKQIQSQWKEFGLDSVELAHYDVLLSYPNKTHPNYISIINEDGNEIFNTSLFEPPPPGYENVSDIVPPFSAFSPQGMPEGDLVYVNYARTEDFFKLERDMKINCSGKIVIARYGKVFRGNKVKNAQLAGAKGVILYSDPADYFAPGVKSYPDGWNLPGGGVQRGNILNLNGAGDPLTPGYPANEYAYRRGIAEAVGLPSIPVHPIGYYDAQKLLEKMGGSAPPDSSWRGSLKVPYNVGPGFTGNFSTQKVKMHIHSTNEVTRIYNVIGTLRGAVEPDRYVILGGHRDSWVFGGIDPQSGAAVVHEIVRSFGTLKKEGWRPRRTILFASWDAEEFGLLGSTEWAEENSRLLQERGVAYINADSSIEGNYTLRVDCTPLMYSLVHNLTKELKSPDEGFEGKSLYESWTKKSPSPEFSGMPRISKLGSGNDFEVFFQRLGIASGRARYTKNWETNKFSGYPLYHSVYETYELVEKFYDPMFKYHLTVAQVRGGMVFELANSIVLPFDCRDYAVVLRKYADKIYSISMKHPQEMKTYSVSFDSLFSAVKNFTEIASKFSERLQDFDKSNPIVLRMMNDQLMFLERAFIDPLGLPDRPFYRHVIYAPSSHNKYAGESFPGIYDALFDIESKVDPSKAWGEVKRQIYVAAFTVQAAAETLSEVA

Question: How did the IC50 turn out when `O=C(O)CC[C@H](NP(=O)(O)O)C(=O)O` [listing 1 of 2 here] was run?
Answer: Its IC50 is 2.3 nM.

Question: With `CN(C(=O)c1ccccc1)[C@@H](COP(=O)(O)N[C@@H](CCC(=O)O)C(=O)O)C(=O)O` as the compound, how does the IC50 read?
Answer: Its IC50 is 55 nM.

Question: For `CN(CCOP(=O)(O)N[C@@H](CCC(=O)O)C(=O)O)C(=O)c1ccccc1`, which IC50 is on record?
Answer: The IC50 was 280 nM.

Question: Which IC50 does the source give for `O=C(O)CC[C@H](NP(=O)(O)OC[C@@H](NC(=O)c1ccccc1)C(=O)O)C(=O)O` here?
Answer: The IC50 was 700 nM.

Question: With `O=C([O-])CC[C@H](NP(=O)([O-])OC[C@H](NC(=O)c1ccccc1)C(=O)[O-])C(=O)[O-].[K+].[K+].[K+].[K+]` as the compound, how does the IC50 read?
Answer: The IC50 was 35 nM.

Question: How did the IC50 turn out when `O=C(O)CC[C@H](NP(=O)(O)O)C(=O)O` [listing 2 of 2 here] was run?
Answer: Its IC50 is 0.86 nM.

Question: `O=C(O)CC[C@H](OP(=O)(O)O)C(=O)O` was tested. Which IC50 did it give?
Answer: The IC50 was 15 nM.

Question: For `O=C(O)CC[C@H](NP(=O)(O)OCC(CCc1ccccc1)C(=O)O)C(=O)O` (stereo partly specified), which IC50 is on record?
Answer: The IC50 was 790 nM.

Question: With `O=C(O)CC[C@H](NP(=O)(O)OCCCCc1ccccc1)C(=O)O` as the compound, how does the IC50 read?
Answer: Its IC50 is 180 nM.

Question: With `O=C(O)CC[C@H](NP(=O)(O)OCCNC(=O)c1ccccc1)C(=O)O` as the compound, how does the IC50 read?
Answer: The IC50 was 1800 nM.

System: prostate-specific antigen
Experiment: Half life at pH 6.8 in presence of prostate-specific antigen
Type: ADME
Conditions: prostate-specific antigen (enzyme incubation)

Question: With `O=C([O-])CC[C@H](NP(=O)([O-])OC[C@H](NC(=O)c1ccccc1)C(=O)[O-])C(=O)[O-].[K+].[K+].[K+].[K+]` as the compound, how does the half-life read?
Answer: The half-life was 408 min.
